According to ChEMBL document CHEMBL3259650, “Synthesis of symmetrically substituted 3,3-dibenzyl-4-hydroxy-3,4-dihydro-1H-quinolin-2-ones, as novel quinoline derivatives with antibacterial activity” (Eur J Med Chem, 2014):
≈ marks a conversion by molar mass, not a printed value. Calls of active or inactive are those of the source. The rule behind the calls is not given here.

Tests used:
Staphylococcus aureus [1] = experiment: Antibacterial activity against Staphylococcus aureus ATCC 6538p; format: functional
Summary of the method: (§1)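 MIC determined by broth microdilution in casein soy broth (pH 7.3) at an inoculum of 10^5 CFU/mL, incubated 24 h at 37 C. Levofloxacin was the comparator and controls were run alongside. Samples were tested in quadruplicate.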

Shigella sonnei [2] = experiment: Antibacterial activity against Shigella sonnei ATCC 15305; format: functional
Pseudomonas aeruginosa = experiment: Antibacterial activity against Pseudomonas aeruginosa ATCC […] assessed as growth inhibition after 24 hrs by micro dilution method; format: functional; summary of the method: as §1
Shigella sonnei [3] = experiment: Antibacterial activity against Shigella sonnei ATCC 15305 assessed as growth inhibition after 24 hrs by micro dilution method; format: functional; conditions: ATCC 15305, 24 h; summary of the method: as §1
Staphylococcus aureus [4] = experiment: Antibacterial activity against Staphylococcus aureus ATCC 6538p assessed as growth inhibition after 24 hrs by micro dilution method; format: functional; summary of the method: as §1
Bacillus spizizenii = experiment: Antibacterial activity against Bacillus subtilis ATCC 6633 assessed as growth inhibition after 24 hrs by micro dilution method; format: functional; conditions: ATCC 6633, 24 h; summary of the method: as §1
Escherichia coli [5] = experiment: Antibacterial activity against Escherichia coli ATCC 25922 assessed as growth inhibition after 24 hrs by micro dilution method; format: functional; conditions: ATCC 25922, 24 h; summary of the method: as §1
Escherichia coli [6] = experiment: Antibacterial activity against Escherichia coli ATCC 25922; format: functional
Enterococcus sp. [7] = experiment: Antibacterial activity against Enterococcus sp. ATCC 6589 assessed as growth inhibition by measuring turbidity of medium at 25 to 400 ug/mL measured over 10 hrs by microplate reader analysis; format: functional, organism-based
Summary of the method: (§2)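 Overnight casein soy broth cultures (37 C) were centrifuged, resuspended in fresh medium and adjusted to about 5 10^7 cells/mL (OD620 0.2). Cells were grown in microplate wells to mid-log phase, then twofold serial dilutions of the test agents in fresh medium were added. OD620 was read every 15 min at 23 C for 10 h, with 30 s shaking between reads. Runs were in quadruplicate.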

Enterococcus sp. [8] = experiment: Antibacterial activity against Enterococcus sp. ATCC 6589; format: functional
Salmonella typhimurium [9] = experiment: Antibacterial activity against Salmonella typhimurium ATCC 14028 assessed as growth inhibition after 24 hrs by micro dilution method; format: functional, Salmonella enterica subsp. enterica serovar Typhimurium; conditions: Salmonella enterica, ATCC 14028, 24 h; summary of the method: as §1
Morganella morganii [10] = experiment: Antibacterial activity against Morganella morganii ATCC 8019 assessed as growth inhibition by measuring turbidity of medium at >= MIC measured over 10 hrs by microplate reader analysis; format: functional, organism-based; summary of the method: as §2
Enterococcus sp. [11] = experiment: Antibacterial activity against Enterococcus sp. ATCC 6589 assessed as growth inhibition by measuring turbidity of medium at MIC measured over 10 hrs by microplate reader analysis; format: functional, organism-based; summary of the method: as §2
Salmonella typhimurium [12] = experiment: Antibacterial activity against Salmonella typhimurium ATCC 14028; format: functional, Salmonella enterica subsp. enterica serovar Typhimurium; summary of the method: as §1
Klebsiella aerogenes = experiment: Antibacterial activity against Enterobacter aerogenes ATCC 13048 assessed as growth inhibition after 24 hrs by micro dilution method; format: functional; conditions: ATCC 13048, 24 h; summary of the method: as §1
Morganella morganii [13] = experiment: Antibacterial activity against Morganella morganii ATCC 8019 assessed as growth inhibition after 24 hrs by micro dilution method; format: functional; conditions: ATCC 8019, 24 h; summary of the method: as §1
Morganella morganii [14] = experiment: Antibacterial activity against Morganella morganii ATCC 8019; format: functional
Enterococcus sp. [15] = experiment: Antibacterial activity against Enterococcus sp. ATCC 6589 assessed as growth inhibition after 24 hrs by micro dilution method; format: functional; conditions: ATCC 6589, 24 h; summary of the method: as §1
Enterococcus sp. [16] = experiment: Antibacterial activity against Enterococcus sp. ATCC 6589 assessed as growth inhibition by measuring turbidity of medium at 6.25 to 100 ug/mL measured over 10 hrs by microplate reader analysis; format: functional, organism-based; summary of the method: as §2
Burkholderia cepacia [17] = experiment: Antibacterial activity against Burkholderia cepacia ATCC 17759; format: functional
Burkholderia cepacia [18] = experiment: Antibacterial activity against Burkholderia cepacia ATCC 17759 assessed as growth inhibition after 24 hrs by micro dilution method; format: functional; conditions: ATCC 17759, 24 h; summary of the method: as §1
Morganella morganii [19] = experiment: Antibacterial activity against Morganella morganii ATCC 8019 assessed as growth inhibition by measuring turbidity of medium measured over 10 hrs by microplate reader analysis; format: functional, organism-based; summary of the method: as §2
Enterococcus sp. [20] = experiment: Antibacterial activity against Enterococcus sp. ATCC 6589 assessed as growth inhibition by measuring turbidity of medium measured over 10 hrs by microplate reader analysis; format: functional, organism-based; summary of the method: as §2
Enterococcus sp. [21] = experiment: Antibacterial activity against Enterococcus sp. ATCC 6589 assessed as growth inhibition by measuring turbidity of medium at 3.12 ug/mL measured after 3 hrs by microplate reader analysis; format: functional, organism-based; summary of the method: as §2

Row | SMILES | MIC (Pseudomonas aeruginosa) [µg/mL] | MIC (Shigella sonnei [3]) [µg/mL] | MIC (Staphylococcus aureus [4]) [µg/mL] | MIC (Bacillus spizizenii) [µg/mL] | MIC (Escherichia coli [5]) [µg/mL] | MLC (Staphylococcus aureus [1]) [µg/mL] | MLC (Shigella sonnei [2]) [µg/mL] | MLC (Escherichia coli [6]) [µg/mL] | also measured
1 | CCN1C(=O)C(Cc2ccccc2)(Cc2ccccc2)C(O)c2ccccc21 (stereo not given) | 100 (≈ 269 µM) | 200 (≈ 538 µM) | 100 (≈ 269 µM) | 12.5 (≈ 33.6 µM) | 100 (≈ 269 µM) | >200 | >200 | >200 | –
2 | CC1(C)S[C@@H]2[C@H](NC(=O)[C@H](N)c3ccccc3)C(=O)N2[C@H]1C(=O)O | – | – | – | – | – | – | – | – | growth inhibition (GI) (Enterococcus sp. [7]): Active
3 | O=C1Nc2ccc(Cl)cc2C(O)C1(Cc1ccccc1)Cc1ccccc1 (stereo not given) | 50 (≈ 132 µM) | 12.5 (≈ 33.1 µM) | 25 (≈ 66.2 µM) | 12.5 (≈ 33.1 µM) | 12.5 (≈ 33.1 µM) | >200 | >200 | 200 (≈ 529 µM) | –
4 | COc1ccc(CC2(Cc3ccc(OC)cc3)C(=O)Nc3ccccc3C2O)cc1 (stereo not given) | 100 (≈ 248 µM) | 100 (≈ 248 µM) | 100 (≈ 248 µM) | 100 (≈ 248 µM) | 100 (≈ 248 µM) | 200 (≈ 496 µM) | >200 | >200 | –
5 | COc1cccc2c1NC(=O)C(Cc1ccccc1)(Cc1ccccc1)C2O (stereo not given) | 100 (≈ 268 µM) | 100 (≈ 268 µM) | 100 (≈ 268 µM) | 100 (≈ 268 µM) | 100 (≈ 268 µM) | >200 | >200 | >200 | –
6 | O=C1N(Cc2ccccc2)c2ccccc2C(O)C1(Cc1ccccc1)Cc1ccccc1 (stereo not given) | > 200 | 200 (≈ 461 µM) | 100 (≈ 231 µM) | 100 (≈ 231 µM) | 100 (≈ 231 µM) | >200 | >200 | >200 | –
7 | COc1ccc2c(c1)C(O)C(Cc1ccccc1)(Cc1ccccc1)C(=O)N2 (stereo not given) | 100 (≈ 268 µM) | 100 (≈ 268 µM) | 100 (≈ 268 µM) | 50 (≈ 134 µM) | 100 (≈ 268 µM) | >200 | >200 | >200 | –
8 | O=C1Nc2ccccc2C(O)C1(Cc1ccccc1)Cc1ccccc1 (stereo not given) | 100 (≈ 291 µM) | 50 (≈ 146 µM) | 50 (≈ 146 µM) | 100 (≈ 291 µM) | 100 (≈ 291 µM) | >200 | >200 | >200 | –
9 | O=C1Nc2ccccc2C(O)C1(Cc1ccccc1Cl)Cc1ccccc1Cl (stereo not given) | 100 (≈ 243 µM) | 12.5 (≈ 30.3 µM) | 12.5 (≈ 30.3 µM) | 12.5 (≈ 30.3 µM) | 12.5 (≈ 30.3 µM) | 200 (≈ 485 µM) | 200 (≈ 485 µM) | 200 (≈ 485 µM) | growth inhibition (GI) (Enterococcus sp. [21]): inactive
10 | O=C1Nc2ccccc2C(O)C1(Cc1ccc(Cl)cc1)Cc1ccc(Cl)cc1 (stereo not given) | 100 (≈ 243 µM) | 6.25 (≈ 15.2 µM) | 6.25 (≈ 15.2 µM) | 1.56 (≈ 3.78 µM) | 1.52 (≈ 3.69 µM) | 100 (≈ 243 µM) | 100 (≈ 243 µM) | 25 (≈ 60.6 µM) | –

Continued, in another order:

Row | MIC (Pseudomonas aeruginosa) [µg/mL] | MIC (Shigella sonnei [3]) [µg/mL] | MIC (Staphylococcus aureus [4]) [µg/mL] | MIC (Bacillus spizizenii) [µg/mL] | MIC (Escherichia coli [5]) [µg/mL] | SMILES | MLC (Staphylococcus aureus [1]) [µg/mL] | MLC (Shigella sonnei [2]) [µg/mL] | MLC (Escherichia coli [6]) [µg/mL] | also measured
11 | 50 (≈ 138 µM) | 25 (≈ 69.2 µM) | 50 (≈ 138 µM) | 25 (≈ 69.2 µM) | 25 (≈ 69.2 µM) | O=C1Nc2ccc(F)cc2C(O)C1(Cc1ccccc1)Cc1ccccc1 (stereo not given) | >200 | >200 | >200 | –
12 | 50 (≈ 112 µM) | 3.12 (≈ 6.98 µM) | 3.12 (≈ 6.98 µM) | 3.12 (≈ 6.98 µM) | 3.12 (≈ 6.98 µM) | O=C1Nc2ccc(Cl)cc2C(O)C1(Cc1ccc(Cl)cc1)Cc1ccc(Cl)cc1 (stereo not given) | 12.5 (≈ 28 µM) | 12.5 (≈ 28 µM) | 50 (≈ 112 µM) | MLC (Enterococcus sp. [8]): 50 µg/mL (≈ 112 µM); MIC (Salmonella typhimurium [9]): 50 µg/mL (≈ 112 µM); growth inhibition (GI) (Morganella morganii [10]): Active; growth inhibition (GI) (Enterococcus sp. [11]): Active; MLC (Salmonella typhimurium [12]): 100 µg/mL (≈ 224 µM); MIC (Klebsiella aerogenes): 50 µg/mL (≈ 112 µM); MIC (Morganella morganii [13]): 6.25 µg/mL (≈ 14 µM); MLC (Morganella morganii [14]): 6.25 µg/mL (≈ 14 µM); MIC (Enterococcus sp. [15]): 6.25 µg/mL (≈ 14 µM)
13 | 50 (≈ 87.5 µM) | 50 (≈ 87.5 µM) | 50 (≈ 87.5 µM) | > 100 | 50 (≈ 87.5 µM) | O=C1N(Cc2ccc(Cl)cc2)c2ccc(Cl)cc2C(O)C1(Cc1ccc(Cl)cc1)Cc1ccc(Cl)cc1 (stereo not given) | 100 (≈ 175 µM) | 100 (≈ 175 µM) | >100 | –
14 | 3.12 | 3.12 | 3.12 | 3.12 | 3.12 | C[C@H]1COc2c(N3CCN(C)CC3)c(F)cc3c(=O)c(C(=O)O)cn1c23.C[C@H]1COc2c(N3CCN(C)CC3)c(F)cc3c(=O)c(C(=O)O)cn1c23.O [LEVOFLOXACIN] | 3.12 | 3.12 | 3.12 | MLC (Enterococcus sp. [8]): 0.78 µg/mL; MIC (Salmonella typhimurium [9]): 0.78 µg/mL; growth inhibition (GI) (Enterococcus sp. [16]): Active; MLC (Salmonella typhimurium [12]): 0.78 µg/mL; MIC (Klebsiella aerogenes): 0.78 µg/mL; MIC (Morganella morganii [13]): 0.78 µg/mL; MLC (Morganella morganii [14]): 0.78 µg/mL; MLC (Burkholderia cepacia [17]): 0.78 µg/mL; MIC (Burkholderia cepacia [18]): 0.78 µg/mL; MIC (Enterococcus sp. [15]): 0.78 µg/mL
15 | > 200 | > 200 | > 200 | > 200 | 100 (≈ 233 µM) | CCOC(=O)CN1C(=O)C(Cc2ccccc2)(Cc2ccccc2)C(O)c2ccccc21 (stereo not given) | – | – | >200 | –
16 | 100 (≈ 280 µM) | 50 (≈ 140 µM) | 50 (≈ 140 µM) | 50 (≈ 140 µM) | 25 (≈ 69.9 µM) | Cc1ccc2c(c1)C(O)C(Cc1ccccc1)(Cc1ccccc1)C(=O)N2 (stereo not given) | >200 | >200 | >200 | –
17 | 50 (≈ 105 µM) | 50 (≈ 105 µM) | 6.25 (≈ 13.2 µM) | 3.12 (≈ 6.57 µM) | 50 (≈ 105 µM) | CCN1C(=O)C(Cc2ccc(Cl)cc2)(Cc2ccc(Cl)cc2)C(O)c2cc(Cl)ccc21 (stereo not given) | 50 (≈ 105 µM) | 100 (≈ 211 µM) | 100 (≈ 211 µM) | MLC (Enterococcus sp. [8]): 25 µg/mL (≈ 52.7 µM); MIC (Salmonella typhimurium [9]): 50 µg/mL (≈ 105 µM); MLC (Salmonella typhimurium [12]): 100 µg/mL (≈ 211 µM); MIC (Klebsiella aerogenes): 50 µg/mL (≈ 105 µM); MIC (Morganella morganii [13]): 6.25 µg/mL (≈ 13.2 µM); growth inhibition (GI) (Morganella morganii [19]): Dose-dependent effect; growth inhibition (GI) (Enterococcus sp. [20]): Dose-dependent effect; MLC (Morganella morganii [14]): 12.5 µg/mL (≈ 26.3 µM); MLC (Burkholderia cepacia [17]): 12.5 µg/mL (≈ 26.3 µM); MIC (Enterococcus sp. [15]): 6.25 µg/mL (≈ 13.2 µM)
18 | 100 (≈ 280 µM) | 100 (≈ 280 µM) | 100 (≈ 280 µM) | 50 (≈ 140 µM) | 50 (≈ 140 µM) | CN1C(=O)C(Cc2ccccc2)(Cc2ccccc2)C(O)c2ccccc21 (stereo not given) | >200 | >200 | >200 | –
